Experimental data: paper PMC6104635 (ACS chemical neuroscience, 2018)
Positions count from the first letter of the chain named. pEC50: −log10 of the molar value. Several values for one entry are separate records, joined by “and”; a condition that tells them apart may be missing. Equal entries are not always repeated. Where two headings read alike, the source gives them in different places. Values belong to the molecule of their own block, whether it stands above or below them.

Assays:
human M5 = biological target: T1, human M5 (Homo sapiens, UniProt P08912); experiment: calcium mobilization assay, hM5-CHO cells, FDSS7000; type: cell-based
T1 sequence (P08912 1-532): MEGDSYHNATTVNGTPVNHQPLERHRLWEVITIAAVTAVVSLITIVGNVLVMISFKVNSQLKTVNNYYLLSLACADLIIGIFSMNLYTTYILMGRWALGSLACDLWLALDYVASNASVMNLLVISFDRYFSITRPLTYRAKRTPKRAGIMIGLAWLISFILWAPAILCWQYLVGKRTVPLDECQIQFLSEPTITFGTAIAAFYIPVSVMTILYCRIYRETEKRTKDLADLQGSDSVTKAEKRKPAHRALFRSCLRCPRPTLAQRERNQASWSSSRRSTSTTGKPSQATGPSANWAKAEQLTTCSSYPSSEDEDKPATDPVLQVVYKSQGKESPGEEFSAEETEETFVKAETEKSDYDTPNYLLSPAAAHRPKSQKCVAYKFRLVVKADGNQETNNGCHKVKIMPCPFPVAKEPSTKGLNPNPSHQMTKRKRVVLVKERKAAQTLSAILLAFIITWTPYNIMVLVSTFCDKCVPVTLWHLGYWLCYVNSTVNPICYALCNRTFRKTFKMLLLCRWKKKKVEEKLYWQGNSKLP
In short: (§1)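 CHO cells stably expressing human or rat M5 were grown in Ham's F-12 with 10% FBS, 20 mM HEPES and 500 μg/mL G418 (37 °C, 5% CO2), then plated at 20 000 cells/well without G418 the day before. Cells were loaded with 1.15 μM Fluo-4 AM for 45 min at 37 °C in HBSS, 20 mM HEPES and 2.5 mM probenecid. Test compound was given as a 10-point 1:3 series from 30 μM final for 2.5 min, then ACh EC20 for 1 min, with calcium read on FDSS7000. EC50 and efficacy came from a four-parameter logistic fit.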

human M1 = biological target: T2, human M1 (Homo sapiens, UniProt P11229); experiment: mAChR selectivity, PAM activity at human M1; type: cell-based
T2 sequence (P11229 1-460): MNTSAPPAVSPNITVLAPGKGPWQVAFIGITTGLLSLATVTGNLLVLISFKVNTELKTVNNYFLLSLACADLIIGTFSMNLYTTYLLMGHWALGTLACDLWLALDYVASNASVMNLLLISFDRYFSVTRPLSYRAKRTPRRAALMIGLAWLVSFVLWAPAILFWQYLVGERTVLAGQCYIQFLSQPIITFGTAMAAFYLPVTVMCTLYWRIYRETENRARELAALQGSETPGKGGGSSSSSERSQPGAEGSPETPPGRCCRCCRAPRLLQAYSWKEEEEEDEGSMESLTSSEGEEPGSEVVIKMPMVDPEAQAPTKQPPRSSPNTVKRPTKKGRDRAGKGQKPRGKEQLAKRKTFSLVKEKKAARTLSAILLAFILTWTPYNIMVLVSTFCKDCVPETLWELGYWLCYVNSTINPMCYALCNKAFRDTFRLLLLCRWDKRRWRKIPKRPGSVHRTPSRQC

rat M3 = rat M3 (Rattus norvegicus, UniProt P08483); experiment: mAChR selectivity, PAM activity at rat M3; type: cell-based
human M4 = biological target: T3, human M4 (Homo sapiens, UniProt P08173); experiment: mAChR selectivity, PAM activity at human M4; type: cell-based; details: result in words
T3 sequence (P08173 1-479): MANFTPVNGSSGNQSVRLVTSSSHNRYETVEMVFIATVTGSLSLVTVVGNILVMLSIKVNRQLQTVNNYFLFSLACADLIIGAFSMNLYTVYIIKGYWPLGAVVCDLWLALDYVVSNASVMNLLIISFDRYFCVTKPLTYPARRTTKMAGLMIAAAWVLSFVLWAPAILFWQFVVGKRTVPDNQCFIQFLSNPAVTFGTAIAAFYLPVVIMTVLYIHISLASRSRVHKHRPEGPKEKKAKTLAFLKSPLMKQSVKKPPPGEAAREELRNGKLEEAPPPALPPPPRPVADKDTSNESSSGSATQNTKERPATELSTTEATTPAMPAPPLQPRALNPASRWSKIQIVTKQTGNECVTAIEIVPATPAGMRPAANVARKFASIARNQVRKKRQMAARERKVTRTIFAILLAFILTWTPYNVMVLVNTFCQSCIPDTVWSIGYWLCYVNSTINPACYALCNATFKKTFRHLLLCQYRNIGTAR

rat M1 = biological target: T4, rat M1 (Rattus norvegicus, UniProt P08482); experiment: mAChR selectivity, PAM activity at rat M1; type: cell-based
T4 sequence (P08482 1-460): T2 sequence (P11229 1-460) with A5V, T254S, P309S, R320K, A337G, I413V

rat M4 = biological target: T5, rat M4 (Rattus norvegicus, UniProt P08485); experiment: mAChR selectivity, PAM activity at rat M4; type: cell-based
T5 sequence (P08485 1-478): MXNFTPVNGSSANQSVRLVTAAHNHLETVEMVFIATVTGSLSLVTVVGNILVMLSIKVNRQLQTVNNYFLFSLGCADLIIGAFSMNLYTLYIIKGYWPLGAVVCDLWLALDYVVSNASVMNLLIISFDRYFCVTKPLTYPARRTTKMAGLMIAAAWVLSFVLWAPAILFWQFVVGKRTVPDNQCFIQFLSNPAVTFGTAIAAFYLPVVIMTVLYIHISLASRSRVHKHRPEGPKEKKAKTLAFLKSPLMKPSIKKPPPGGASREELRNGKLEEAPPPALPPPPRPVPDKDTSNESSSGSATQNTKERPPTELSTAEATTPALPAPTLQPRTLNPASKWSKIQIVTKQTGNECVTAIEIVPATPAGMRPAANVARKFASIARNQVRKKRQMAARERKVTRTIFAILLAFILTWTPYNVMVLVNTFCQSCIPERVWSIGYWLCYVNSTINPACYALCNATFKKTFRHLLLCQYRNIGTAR

rat M5 = biological target: T6, rat M5 (Rattus norvegicus, UniProt P08911); experiment: calcium mobilization assay, rM5-CHO cells, FDSS7000; type: cell-based; details: functional calcium assay, n = 3
T6 sequence (P08911 1-531): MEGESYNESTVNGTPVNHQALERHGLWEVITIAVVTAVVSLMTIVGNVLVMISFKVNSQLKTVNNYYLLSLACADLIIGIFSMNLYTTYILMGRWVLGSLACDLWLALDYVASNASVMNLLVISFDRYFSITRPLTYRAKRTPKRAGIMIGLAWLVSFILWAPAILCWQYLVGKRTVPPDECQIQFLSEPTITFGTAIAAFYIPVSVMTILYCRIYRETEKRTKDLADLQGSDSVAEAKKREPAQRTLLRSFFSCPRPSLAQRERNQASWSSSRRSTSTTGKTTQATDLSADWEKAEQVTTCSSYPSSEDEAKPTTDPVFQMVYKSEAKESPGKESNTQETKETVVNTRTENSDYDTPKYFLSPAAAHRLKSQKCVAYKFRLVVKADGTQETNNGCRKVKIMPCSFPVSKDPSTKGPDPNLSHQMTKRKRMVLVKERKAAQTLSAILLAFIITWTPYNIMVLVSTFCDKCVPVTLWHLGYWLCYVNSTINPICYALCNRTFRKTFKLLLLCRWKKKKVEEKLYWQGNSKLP
In short: as §1

human M2 = biological target: T7, human M2 (Homo sapiens, UniProt P08172); experiment: mAChR selectivity, PAM activity at human M2; type: cell-based; details: result in words
T7 sequence (P08172 1-466): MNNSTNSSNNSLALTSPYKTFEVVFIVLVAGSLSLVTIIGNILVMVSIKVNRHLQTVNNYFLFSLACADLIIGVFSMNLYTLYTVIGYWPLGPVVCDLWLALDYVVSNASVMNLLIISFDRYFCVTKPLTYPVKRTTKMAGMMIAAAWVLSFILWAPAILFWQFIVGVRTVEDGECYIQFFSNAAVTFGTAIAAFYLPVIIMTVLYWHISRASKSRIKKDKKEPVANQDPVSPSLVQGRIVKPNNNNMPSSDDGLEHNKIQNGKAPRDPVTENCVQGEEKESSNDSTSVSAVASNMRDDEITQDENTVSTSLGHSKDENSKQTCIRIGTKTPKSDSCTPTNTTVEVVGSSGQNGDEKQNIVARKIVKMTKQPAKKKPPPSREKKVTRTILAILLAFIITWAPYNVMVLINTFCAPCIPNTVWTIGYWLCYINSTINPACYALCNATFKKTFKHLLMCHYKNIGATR

human M3 = human M3 (Homo sapiens, UniProt P20309); experiment: mAChR selectivity, PAM activity at human M3; type: cell-based
rat M2 = biological target: T8, rat M2 (Rattus norvegicus, UniProt P10980); experiment: mAChR selectivity, PAM activity at rat M2; type: cell-based; details: result in words
T8 sequence (P10980 1-466): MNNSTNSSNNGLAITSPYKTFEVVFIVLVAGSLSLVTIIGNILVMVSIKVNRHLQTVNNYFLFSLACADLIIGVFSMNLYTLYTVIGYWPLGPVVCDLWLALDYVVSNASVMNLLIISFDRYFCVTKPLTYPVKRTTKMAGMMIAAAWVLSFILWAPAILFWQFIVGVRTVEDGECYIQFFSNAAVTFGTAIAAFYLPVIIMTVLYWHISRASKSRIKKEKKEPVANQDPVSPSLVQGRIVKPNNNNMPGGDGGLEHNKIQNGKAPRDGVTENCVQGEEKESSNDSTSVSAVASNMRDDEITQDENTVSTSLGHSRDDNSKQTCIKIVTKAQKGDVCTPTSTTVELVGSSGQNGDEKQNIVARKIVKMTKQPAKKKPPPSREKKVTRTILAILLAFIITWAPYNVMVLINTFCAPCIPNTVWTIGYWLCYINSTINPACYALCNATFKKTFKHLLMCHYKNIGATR

[1] = metabolite identification in rat hepatic microsomes; type: in vitro ADME; details: rat and human hepatic microsomes, result in words
In short: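 Test compound was incubated with rat hepatic microsomes, run alongside human microsomes. Metabolite structures were proposed from LC-UV/MSn data, and major metabolites were assigned by relative peak areas.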

[2] = plasma protein binding, rat; type: in vitro ADME
rat brain distribution = type: in vivo; details: male, Sprague-Dawley, brain and plasma
In short: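 Male Sprague–Dawley rats received a single IV or IP cassette dose of 0.20–0.25 mg/kg, with n = 1 animal per cassette. Vehicle was ethanol/PEG400/DMSO, with excipient levels adjusted for solubility, at 0.5 mL/kg iv or 3 mL/kg ip. Plasma and brain were sampled nonserially and quantified by LC-MS/MS (positive ESI, MRM).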

[3] = hepatic microsomal intrinsic clearance, human; type: in vitro ADME; details: based on microsomal intrinsic clearance (CLint)
[4] = plasma protein binding, human; type: in vitro ADME
[5] = brain homogenate binding, rat; type: in vitro ADME
hM5 = details: read-out: hM5 EC50; 96 well-format FlexStation II, initial optimization; cited from earlier work
[6] = PAM, functional calcium assay, n = 3

Chain of human M3 (P20309 whole entry): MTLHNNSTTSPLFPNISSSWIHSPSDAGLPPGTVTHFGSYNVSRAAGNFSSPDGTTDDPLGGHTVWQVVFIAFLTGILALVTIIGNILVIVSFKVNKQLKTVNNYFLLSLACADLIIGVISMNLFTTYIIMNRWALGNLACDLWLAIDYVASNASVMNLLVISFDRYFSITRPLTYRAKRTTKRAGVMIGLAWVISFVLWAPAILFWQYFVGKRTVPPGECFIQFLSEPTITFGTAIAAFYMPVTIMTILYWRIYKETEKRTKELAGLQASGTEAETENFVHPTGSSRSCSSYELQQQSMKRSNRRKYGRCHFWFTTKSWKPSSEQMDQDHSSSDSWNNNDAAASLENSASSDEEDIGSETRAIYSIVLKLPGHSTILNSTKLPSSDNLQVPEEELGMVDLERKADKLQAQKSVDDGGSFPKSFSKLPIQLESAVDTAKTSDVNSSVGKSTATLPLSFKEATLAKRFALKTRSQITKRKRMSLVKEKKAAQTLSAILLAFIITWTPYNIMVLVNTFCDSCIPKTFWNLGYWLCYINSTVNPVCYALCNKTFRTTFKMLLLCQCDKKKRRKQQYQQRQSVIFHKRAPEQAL
Chain of rat M3 (P08483 whole entry): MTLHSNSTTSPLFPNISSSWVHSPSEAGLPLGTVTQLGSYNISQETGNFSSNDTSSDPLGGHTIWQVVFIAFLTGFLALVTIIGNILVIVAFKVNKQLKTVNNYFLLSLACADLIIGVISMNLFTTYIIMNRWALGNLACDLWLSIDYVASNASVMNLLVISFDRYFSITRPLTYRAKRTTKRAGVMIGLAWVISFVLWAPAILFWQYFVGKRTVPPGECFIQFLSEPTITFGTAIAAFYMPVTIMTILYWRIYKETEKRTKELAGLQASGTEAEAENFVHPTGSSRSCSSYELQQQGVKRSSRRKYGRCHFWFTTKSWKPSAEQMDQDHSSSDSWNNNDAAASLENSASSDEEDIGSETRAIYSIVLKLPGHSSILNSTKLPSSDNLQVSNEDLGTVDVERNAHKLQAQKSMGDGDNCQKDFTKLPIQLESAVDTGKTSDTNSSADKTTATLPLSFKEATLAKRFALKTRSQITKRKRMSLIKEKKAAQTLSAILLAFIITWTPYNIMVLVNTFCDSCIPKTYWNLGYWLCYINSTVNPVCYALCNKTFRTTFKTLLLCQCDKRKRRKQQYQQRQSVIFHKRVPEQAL

hM5 % ACh Max (human M5; [6]): 74 % ACh Max and 74±6 % ACh Max
hM5 pEC50 ± SEM (human M5; [6]): 7.46±0.15
increase in M5 PAM potency relative to 18a (human M5; hM5): > 10 fold
pEC50 (human M5; read-out: hM5 EC50, PAM, functional calcium assay, n = 3): 7.39
selectivity for M5 versus M1 (human M1; M5-preferring PAM): 20 fold
human M1 % ACh Max (human M1; PAM activity): 67 % ACh Max
pEC50 (human M1; read-out: human M1 EC50, PAM activity): 5.99
rat M3 % ACh Max (rat M3): 51 % ACh Max
pEC50 (rat M3; read-out: rat M3 EC50): 6.11
human M4 PAM activity (human M4): inactive
rat M1 % ACh Max (rat M1): 69 % ACh Max
pEC50 (rat M1; read-out: rat M1 EC50): 6.04
rat M4 % ACh Max (rat M4): 49 % ACh Max
pEC50 (rat M4; read-out: rat M4 EC50): 5.41
rM5 % ACh Max (rat M5; PAM): 76 % ACh Max and 76 ± 7 % ACh Max
rM5 pEC50 ± SEM (rat M5; PAM): 7.13 ± 0.04
pEC50 (rat M5; read-out: rM5 EC50, PAM): 7.13
human M2 PAM activity (human M2): inactive
selectivity for M5 versus M3 (human M3; M5-preferring PAM): 10 fold
human M3 % ACh Max (human M3; PAM activity): 71 % ACh Max
pEC50 (human M3; read-out: human M3 EC50, PAM activity): 6.33
rat M2 PAM activity (rat M2): inactive
SMILES: CCCN(C(=O)C1CCN(S(=O)(=O)c2ccc3[nH]ncc3c2)CC1)[C@@H]1CCc2c(F)cccc21 [Compound 18g]

pEC50 (human M5; hM5 EC50, PAM, functional calcium assay, n = 3): 6.32
pEC50 (human M5; hM5 pEC50 ± SEM, PAM, functional calcium assay, n = 3): 6.34
metabolism in MetID studies [1]: extensive oxidative metabolism
fraction unbound [2]: 0.043
Kp (rat brain distribution): 0.17
Kp uu (rat brain distribution): 0.07
predicted hepatic clearance CLhep, human [3]: 20.8 mL/min/kg
fraction unbound [4]: 0.019
rM5 % ACh Max (rat M5; PAM): 63% ± 3%
pEC50 (rat M5; rM5 EC50, PAM): 6.39
pEC50 (rat M5; rM5 pEC50 ± SEM, PAM): 6.42
fraction unbound [5]: 0.017
SMILES: CCN(C(=O)C1CCN(S(=O)(=O)c2ccc3[nH]ncc3c2)CC1)[C@@H]1CCc2ccccc21 [Compound 8, N-Ethyl-N-[(1R)-indan-1-yl]-1-(1H-indazol-5-ylsulfonyl)-piperidine-4-carboxamide]

rightward shift in M5 PAM potency (human M5; FDSS7000 versus FlexStation II conditions): ~ 5 fold
pEC50 (human M5; hM5 EC50, PAM, 384-well FDSS7000): 5.96
SMILES: CCN(Cc1ccccc1C(F)(F)F)C(=O)C1CCN(S(=O)(=O)c2ccc3[nH]ncc3c2)CC1 [ML380, 1-((1H-indazol-5-yl)sulfonyl)-N-ethyl-N-(2-(trifluoromethyl)benzyl)piperidine-4-carboxamide, reference compound]
pEC50 (hM5): 6.72
